Assay results published in ChEMBL document CHEMBL4177653, “Identification of nitroimidazole-oxime derivatives targeting the polo-box domain of polo-like kinase 1” (Bioorg Med Chem, 2017).
≈ marks a conversion by molar mass, not a printed value.

Tests used:
[1] = tested on: MGC-803; experiment: Antiproliferative activity against human MGC803 cells after 72 hrs by MTT assay; format: functional, cell-based; conditions: MGC-803, 72 h
How it was run: (§1)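 Cells kept in high-glucose DMEM with L-glutamine, 10% FBS, penicillin/streptomycin, at 37 °C and 5% CO2. Seeded in 96-well plates and preincubated 48 h. Compounds added at preset concentrations (6 wells each; erlotinib as positive reference) for 72 h. MTT in PBS (2.5 mg/mL) added for 4 h, formazan dissolved in DMSO, A570 read. IC50 is the concentration leaving 50% of cells surviving. Mean ± SD of three independent experiments in triplicate.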

[2] = tested on: MCF7; experiment: Antiproliferative activity against human MCF7 cells after 72 hrs by MTT assay; format: functional, cell-based; conditions: MCF7, 72 h; how it was run: as §1
[3] = Cytotoxicity against human 293T cells after 72 hrs by MTT assay; format: cell-based; conditions: HEK-293T cells
[4] = tested on: HeLa; experiment: Antiproliferative activity against human HeLa cells after 72 hrs by MTT assay; format: functional, cell-based; how it was run: as §1
[5] = tested on: HepG2; experiment: Antiproliferative activity against human HepG2 cells after 72 hrs by MTT assay; format: functional, cell-based; conditions: HepG2, 72 h; how it was run: as §1
[6] = tested on: MGC-803; experiment: Induction of apoptosis in human MGC803 cells assessed as necrotic cells at 0.06 uM after 24 hrs by Annexin V-FITC/propidium iodide staining-based flow cytometry (reference value: 0%); format: functional
[7] = tested on: MGC-803; experiment: Induction of apoptosis in human MGC803 cells assessed as viable cells at 0.12 uM after 24 hrs by Annexin V-FITC/propidium iodide staining-based flow cytometry (reference value: 99.9%); format: functional; conditions: MGC-803, 24 h, read-out: Activity
[8] = tested on: MGC-803; experiment: Induction of apoptosis in human MGC803 cells assessed as early apoptotic cells at 0.01 uM after 24 hrs by Annexin V-FITC/propidium iodide staining-based flow cytometry (reference value: 0.1%); format: functional
[9] = tested on: MGC-803; experiment: Induction of apoptosis in human MGC803 cells assessed as late apoptotic cells at 0.01 uM after 24 hrs by Annexin V-FITC/propidium iodide staining-based flow cytometry (reference value: 0%); format: functional
[10] = tested on: MGC-803; experiment: Induction of apoptosis in human MGC803 cells assessed as necrotic cells at 0.01 uM after 24 hrs by Annexin V-FITC/propidium iodide staining-based flow cytometry (reference value: 0%); format: functional
[11] = tested on: MGC-803; experiment: Induction of apoptosis in human MGC803 cells assessed as late apoptotic cells at 0.06 uM after 24 hrs by Annexin V-FITC/propidium iodide staining-based flow cytometry (reference value: 0%); format: functional
[12] = tested on: MGC-803; experiment: Induction of apoptosis in human MGC803 cells assessed as viable cells at 0.01 uM after 24 hrs by Annexin V-FITC/propidium iodide staining-based flow cytometry (reference value: 99.9%); format: functional; conditions: MGC-803, 24 h, read-out: Activity
[13] = tested on: MGC-803; experiment: Induction of apoptosis in human MGC803 cells assessed as viable cells at 0.06 uM after 24 hrs by Annexin V-FITC/propidium iodide staining-based flow cytometry (reference value: 99.9%); format: functional; conditions: MGC-803, 24 h, read-out: Activity
[14] = tested on: MGC-803; experiment: Induction of apoptosis in human MGC803 cells assessed as late apoptotic cells at 0.12 uM after 24 hrs by Annexin V-FITC/propidium iodide staining-based flow cytometry (reference value: 0%); format: functional
[15] = tested on: MGC-803; experiment: Induction of apoptosis in human MGC803 cells assessed as necrotic cells at 0.12 uM after 24 hrs by Annexin V-FITC/propidium iodide staining-based flow cytometry (reference value: 0%); format: functional
[16] = tested on: MGC-803; experiment: Induction of apoptosis in human MGC803 cells after 24 hrs by Annexin V-FITC/propidium iodide staining-based flow cytometry; format: functional, cell-based
[17] = tested on: MGC-803; experiment: Induction of apoptosis in human MGC803 cells assessed as early apoptotic cells at 0.06 uM after 24 hrs by Annexin V-FITC/propidium iodide staining-based flow cytometry (reference value: 0.1%); format: functional
[18] = tested on: MGC-803; experiment: Induction of apoptosis in human MGC803 cells assessed as early apoptotic cells at 0.12 uM after 24 hrs by Annexin V-FITC/propidium iodide staining-based flow cytometry (reference value: 0.1%); format: functional

Structure (SMILES) | IC50 [1] | IC50 [2] | CC50 at 72 h [3] | IC50 [4] | IC50 [5] | further results
Cc1nc([N+](=O)[O-])cn1C/C(=N/OC(=O)c1ccc(Cl)nc1)c1ccc(Br)cc1 | 0.82 µg/mL (≈ 1.71 µM) | 0.79 µg/mL (≈ 1.65 µM) | 250 µg/mL (≈ 522 µM) | 0.96 µg/mL (≈ 2.01 µM) | 0.71 µg/mL (≈ 1.48 µM) | –
O=c1[nH]cc(F)c(=O)[nH]1 [FLUOROURACIL] | 1.8 µg/mL (≈ 13.8 µM) | 2.19 µg/mL (≈ 16.8 µM) | – | 3.82 µg/mL (≈ 29.4 µM) | 2.24 µg/mL (≈ 17.2 µM) | –
Cc1ccc(C(=O)O/N=C(/Cn2cc([N+](=O)[O-])nc2C)c2ccc(Br)cc2)cc1 | 0.81 µg/mL (≈ 1.77 µM) | 1.54 µg/mL (≈ 3.37 µM) | 270 µg/mL (≈ 590 µM) | 0.96 µg/mL (≈ 2.1 µM) | 0.96 µg/mL (≈ 2.1 µM) | –
Cc1nc([N+](=O)[O-])cn1C/C(=N/OC(=O)c1ccc([N+](=O)[O-])cc1)c1ccc(Br)cc1 | 0.37 µg/mL (≈ 0.758 µM) | 0.86 µg/mL (≈ 1.76 µM) | 160 µg/mL (≈ 328 µM) | 12.4 µg/mL (≈ 25.4 µM) | 1.43 µg/mL (≈ 2.93 µM) | –
Cc1nc([N+](=O)[O-])cn1C/C(=N/OC(=O)c1ccc(Br)cc1)c1ccc(Br)cc1 | 1.48 µg/mL (≈ 2.83 µM) | 2.56 µg/mL (≈ 4.9 µM) | 330 µg/mL (≈ 632 µM) | 5.67 µg/mL (≈ 10.9 µM) | 2.56 µg/mL (≈ 4.9 µM) | –
COc1ccccc1C(=O)O/N=C(/Cn1cc([N+](=O)[O-])nc1C)c1ccc(Br)cc1 | 3.53 µg/mL (≈ 7.46 µM) | 3.13 µg/mL (≈ 6.61 µM) | 500 µg/mL (≈ 1060 µM) | > 20 µg/mL | > 20 µg/mL | –
Cc1nc([N+](=O)[O-])cn1C/C(=N/OC(=O)c1cccnc1Cl)c1ccc(Br)cc1 | 0.73 µg/mL (≈ 1.52 µM) | 0.76 µg/mL (≈ 1.59 µM) | 12000 µg/mL (≈ 25100 µM) | 1.28 µg/mL (≈ 2.67 µM) | 0.76 µg/mL (≈ 1.59 µM) | –
Cc1ccccc1C(=O)O/N=C(/Cn1cc([N+](=O)[O-])nc1C)c1ccc(Br)cc1 | 0.84 µg/mL (≈ 1.84 µM) | 2.15 µg/mL (≈ 4.7 µM) | 3800 µg/mL (≈ 8310 µM) | 9.76 µg/mL (≈ 21.3 µM) | 2.37 µg/mL (≈ 5.18 µM) | –
Cc1ccc(C(=O)O/N=C(/Cn2cc([N+](=O)[O-])nc2C)c2ccc(Br)cc2)cn1 | 0.005 µg/mL (≈ 0.0109 µM) | 0.72 µg/mL (≈ 1.57 µM) | 8300 µg/mL (≈ 18100 µM) | 0.86 µg/mL (≈ 1.88 µM) | 0.75 µg/mL (≈ 1.64 µM) | Activity [6]: 0.2%; viability at 0.12 µM [7]: 18.4%; Activity [8]: 9.7%; Activity [9]: 28.1%; Activity [10]: 1.2%; Activity [11]: 43.2%; viability at 0.01 µM [12]: 61%; viability at 0.06 µM [13]: 41.2%; Activity [14]: 64.6%; Activity [15]: 0.1%; Activity [16]: Dose-dependent effect; Activity [17]: 15.4%; Activity [18]: 16.9%
COc1ccc(C(=O)O/N=C(/Cn2cc([N+](=O)[O-])nc2C)c2ccc(Br)cc2)cc1 | 0.34 µg/mL (≈ 0.718 µM) | 3.15 µg/mL (≈ 6.66 µM) | 1600 µg/mL (≈ 3380 µM) | 6.54 µg/mL (≈ 13.8 µM) | 1.25 µg/mL (≈ 2.64 µM) | –
Cc1nc([N+](=O)[O-])cn1C/C(=N/OC(=O)c1ccccc1Cl)c1ccc(Br)cc1 | 0.16 µg/mL (≈ 0.335 µM) | 1.27 µg/mL (≈ 2.66 µM) | 530 µg/mL (≈ 1110 µM) | 8.53 µg/mL (≈ 17.9 µM) | 1.33 µg/mL (≈ 2.78 µM) | –
Cc1nc([N+](=O)[O-])cn1C/C(=N/OC(=O)c1ccc(F)cc1)c1ccc(Br)cc1 | 1.24 µg/mL (≈ 2.69 µM) | 2.12 µg/mL (≈ 4.6 µM) | 23000 µg/mL (≈ 49900 µM) | 7.24 µg/mL (≈ 15.7 µM) | 1.22 µg/mL (≈ 2.65 µM) | –
Cc1nc([N+](=O)[O-])cn1C/C(=N/OC(=O)c1ccccc1)c1ccc(Br)cc1 | 3.66 µg/mL (≈ 8.26 µM) | > 20 µg/mL | 32000 µg/mL (≈ 72200 µM) | > 20 µg/mL | 14 µg/mL (≈ 31.5 µM) | –
CC1=CC(=O)C(C(C)C)=CC1=O [THYMOQUINONE] | – | – | 140 µg/mL (≈ 853 µM) | – | – | –
Cc1nc([N+](=O)[O-])cn1C/C(=N/OC(=O)c1cccnc1)c1ccc(Br)cc1 | 0.01 µg/mL (≈ 0.0225 µM) | 0.78 µg/mL (≈ 1.76 µM) | 50 µg/mL (≈ 113 µM) | 1.51 µg/mL (≈ 3.4 µM) | 0.73 µg/mL (≈ 1.64 µM) | –
Cc1nc([N+](=O)[O-])cn1C/C(=N/OC(=O)c1ccc(Cl)cc1)c1ccc(Br)cc1 | 0.45 µg/mL (≈ 0.942 µM) | 2.79 µg/mL (≈ 5.84 µM) | 230 µg/mL (≈ 481 µM) | 8.79 µg/mL (≈ 18.4 µM) | 1.34 µg/mL (≈ 2.81 µM) | –
Cc1nc([N+](=O)[O-])cn1C/C(=N/OC(=O)c1ccccc1Br)c1ccc(Br)cc1 | 2.63 µg/mL (≈ 5.04 µM) | 3.79 µg/mL (≈ 7.26 µM) | 150 µg/mL (≈ 287 µM) | > 20 µg/mL | 4.38 µg/mL (≈ 8.39 µM) | –
Cc1nc([N+](=O)[O-])cn1C/C(=N/OC(=O)c1cccc(Cl)c1)c1ccc(Br)cc1 | 0.18 µg/mL (≈ 0.377 µM) | 0.84 µg/mL (≈ 1.76 µM) | 700 µg/mL (≈ 1470 µM) | 4.09 µg/mL (≈ 8.56 µM) | 1.15 µg/mL (≈ 2.41 µM) | –
Cc1nc([N+](=O)[O-])cn1C/C(=N\O)c1ccc(Br)cc1 | > 20 µg/mL | > 20 µg/mL | – | > 20 µg/mL | 17.4 µg/mL (≈ 51.3 µM) | –
COc1ccc(C(=O)O/N=C(/Cn2cc([N+](=O)[O-])nc2C)c2ccc(Br)cc2)cn1 | 0.03 µg/mL (≈ 0.0633 µM) | 0.89 µg/mL (≈ 1.88 µM) | 980 µg/mL (≈ 2070 µM) | 2.35 µg/mL (≈ 4.95 µM) | 0.92 µg/mL (≈ 1.94 µM) | –
Cc1nc([N+](=O)[O-])cn1C/C(=N/OC(=O)c1cccc(Br)c1)c1ccc(Br)cc1 | 0.04 µg/mL (≈ 0.0766 µM) | 1.37 µg/mL (≈ 2.62 µM) | 180 µg/mL (≈ 345 µM) | 2.57 µg/mL (≈ 4.92 µM) | 0.86 µg/mL (≈ 1.65 µM) | –
Cc1nc([N+](=O)[O-])cn1C/C(=N/OC(=O)c1ccncc1)c1ccc(Br)cc1 | 0.02 µg/mL (≈ 0.045 µM) | 0.87 µg/mL (≈ 1.96 µM) | 80 µg/mL (≈ 180 µM) | 1.63 µg/mL (≈ 3.67 µM) | 0.81 µg/mL (≈ 1.82 µM) | –
Cc1nc([N+](=O)[O-])cn1C/C(=N/OC(=O)c1cccc(F)c1)c1ccc(Br)cc1 | 0.21 µg/mL (≈ 0.455 µM) | 1.87 µg/mL (≈ 4.05 µM) | 530 µg/mL (≈ 1150 µM) | 4.55 µg/mL (≈ 9.86 µM) | 0.97 µg/mL (≈ 2.1 µM) | –
Cc1cccc(C(=O)O/N=C(/Cn2cc([N+](=O)[O-])nc2C)c2ccc(Br)cc2)c1 | 3.25 µg/mL (≈ 7.11 µM) | 2.82 µg/mL (≈ 6.17 µM) | 1300 µg/mL (≈ 2840 µM) | 12.3 µg/mL (≈ 27 µM) | 10.7 µg/mL (≈ 23.3 µM) | –
Cc1nc([N+](=O)[O-])cn1C/C(=N/OC(=O)c1ccccc1[N+](=O)[O-])c1ccc(Br)cc1 | 2.54 µg/mL (≈ 5.2 µM) | 7.13 µg/mL (≈ 14.6 µM) | 230 µg/mL (≈ 471 µM) | 11.3 µg/mL (≈ 23.2 µM) | 6.59 µg/mL (≈ 13.5 µM) | –
